Data: ChEMBL document CHEMBL1140747, “Discovery of potent and selective dipeptidyl peptidase IV inhibitors derived from beta-aminoamides bearing subsituted triazolopiperazines” (J Med Chem, 2008)

Experiments:
[1] = molecular target: T1, Prolyl endopeptidase FAP (Homo sapiens, UniProt Q12884); assay: Inhibition of FAP
T1 sequence (Q12884 whole entry): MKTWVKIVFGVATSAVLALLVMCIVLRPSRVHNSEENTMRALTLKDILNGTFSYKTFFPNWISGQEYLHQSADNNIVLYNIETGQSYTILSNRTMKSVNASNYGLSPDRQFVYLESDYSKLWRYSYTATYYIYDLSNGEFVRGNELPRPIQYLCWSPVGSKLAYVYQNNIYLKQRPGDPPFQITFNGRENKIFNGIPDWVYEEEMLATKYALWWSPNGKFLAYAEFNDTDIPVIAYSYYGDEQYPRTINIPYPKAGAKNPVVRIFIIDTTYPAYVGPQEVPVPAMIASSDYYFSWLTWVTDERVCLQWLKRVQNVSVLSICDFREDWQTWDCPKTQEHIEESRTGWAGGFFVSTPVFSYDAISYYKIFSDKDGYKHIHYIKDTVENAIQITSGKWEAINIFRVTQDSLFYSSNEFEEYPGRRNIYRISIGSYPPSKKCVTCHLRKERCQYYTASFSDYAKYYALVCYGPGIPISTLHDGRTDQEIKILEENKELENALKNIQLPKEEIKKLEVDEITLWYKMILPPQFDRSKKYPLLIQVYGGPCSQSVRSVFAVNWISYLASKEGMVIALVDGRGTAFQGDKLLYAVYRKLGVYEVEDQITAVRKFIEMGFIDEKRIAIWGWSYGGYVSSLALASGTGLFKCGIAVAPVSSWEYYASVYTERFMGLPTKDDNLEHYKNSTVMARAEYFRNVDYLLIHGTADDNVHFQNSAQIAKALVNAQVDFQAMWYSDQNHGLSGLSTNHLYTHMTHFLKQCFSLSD

[2] = Plasma clearance in rat at 1 mg/kg, iv and 2 mg/kg, po; assay type: ADME, organism-based
[3] = molecular target: Dipeptidyl peptidase 2 (Homo sapiens, UniProt Q9UHL4); assay: Inhibition of QPP
[4] = (§1) Oral bioavailability in rat at 2 mg/kg; assay type: ADME, organism-based; details: in vivo
[5] = molecular target: Xaa-Pro aminopeptidase 1 (Homo sapiens, UniProt Q9NQW7); assay: Inhibition of amino peptidase P
Chain of Xaa-Pro aminopeptidase 1 (Q9NQW7 whole entry): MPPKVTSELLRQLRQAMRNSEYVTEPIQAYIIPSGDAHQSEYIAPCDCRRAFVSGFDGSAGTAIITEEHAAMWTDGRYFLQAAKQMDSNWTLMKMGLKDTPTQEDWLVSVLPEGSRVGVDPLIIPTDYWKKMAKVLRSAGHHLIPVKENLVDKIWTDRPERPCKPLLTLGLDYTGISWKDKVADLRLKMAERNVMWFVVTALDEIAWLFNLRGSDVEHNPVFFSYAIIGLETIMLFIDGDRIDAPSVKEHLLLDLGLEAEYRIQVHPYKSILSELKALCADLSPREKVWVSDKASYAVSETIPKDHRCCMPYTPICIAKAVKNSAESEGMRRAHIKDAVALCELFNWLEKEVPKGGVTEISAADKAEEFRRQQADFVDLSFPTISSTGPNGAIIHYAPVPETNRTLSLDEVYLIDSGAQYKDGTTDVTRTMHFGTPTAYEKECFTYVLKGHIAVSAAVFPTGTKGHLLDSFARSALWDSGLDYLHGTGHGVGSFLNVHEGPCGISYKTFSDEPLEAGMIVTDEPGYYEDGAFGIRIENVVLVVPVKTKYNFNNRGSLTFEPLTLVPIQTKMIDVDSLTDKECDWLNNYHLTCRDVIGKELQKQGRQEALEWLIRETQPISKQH

[6] = molecular target: Dipeptidyl peptidase 4 (Homo sapiens, UniProt P27487)
Chain of Dipeptidyl peptidase 4 (Homo sapiens, UniProt P27487) (P27487 whole entry): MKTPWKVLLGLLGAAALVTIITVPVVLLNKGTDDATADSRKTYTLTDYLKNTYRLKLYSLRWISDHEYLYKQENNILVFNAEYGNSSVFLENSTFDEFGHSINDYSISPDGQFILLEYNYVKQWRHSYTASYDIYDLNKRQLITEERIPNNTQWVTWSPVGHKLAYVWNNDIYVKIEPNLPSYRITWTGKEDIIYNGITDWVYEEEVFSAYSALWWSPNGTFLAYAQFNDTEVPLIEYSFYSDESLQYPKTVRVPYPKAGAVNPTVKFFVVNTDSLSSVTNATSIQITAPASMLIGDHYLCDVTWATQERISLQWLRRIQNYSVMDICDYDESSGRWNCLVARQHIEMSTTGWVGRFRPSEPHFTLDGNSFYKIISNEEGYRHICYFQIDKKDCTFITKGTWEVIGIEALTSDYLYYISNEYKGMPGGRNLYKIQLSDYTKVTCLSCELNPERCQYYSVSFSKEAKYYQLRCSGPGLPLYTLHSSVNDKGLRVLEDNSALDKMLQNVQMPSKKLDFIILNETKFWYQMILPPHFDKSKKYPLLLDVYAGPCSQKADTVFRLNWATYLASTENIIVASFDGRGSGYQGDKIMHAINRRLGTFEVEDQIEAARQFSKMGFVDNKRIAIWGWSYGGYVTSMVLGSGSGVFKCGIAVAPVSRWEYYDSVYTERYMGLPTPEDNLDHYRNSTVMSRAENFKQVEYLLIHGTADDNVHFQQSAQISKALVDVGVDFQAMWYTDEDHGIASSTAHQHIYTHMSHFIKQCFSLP

[7] = Half life in rat at 1 mg/kg, iv and 2 mg/kg, po; assay type: ADME, organism-based; details: in vivo
[8] = molecular target: Dipeptidyl peptidase 8 (Homo sapiens, UniProt Q6V1X1); assay: Inhibition of DPP8
Chain of Dipeptidyl peptidase 8 (Q6V1X1 whole entry): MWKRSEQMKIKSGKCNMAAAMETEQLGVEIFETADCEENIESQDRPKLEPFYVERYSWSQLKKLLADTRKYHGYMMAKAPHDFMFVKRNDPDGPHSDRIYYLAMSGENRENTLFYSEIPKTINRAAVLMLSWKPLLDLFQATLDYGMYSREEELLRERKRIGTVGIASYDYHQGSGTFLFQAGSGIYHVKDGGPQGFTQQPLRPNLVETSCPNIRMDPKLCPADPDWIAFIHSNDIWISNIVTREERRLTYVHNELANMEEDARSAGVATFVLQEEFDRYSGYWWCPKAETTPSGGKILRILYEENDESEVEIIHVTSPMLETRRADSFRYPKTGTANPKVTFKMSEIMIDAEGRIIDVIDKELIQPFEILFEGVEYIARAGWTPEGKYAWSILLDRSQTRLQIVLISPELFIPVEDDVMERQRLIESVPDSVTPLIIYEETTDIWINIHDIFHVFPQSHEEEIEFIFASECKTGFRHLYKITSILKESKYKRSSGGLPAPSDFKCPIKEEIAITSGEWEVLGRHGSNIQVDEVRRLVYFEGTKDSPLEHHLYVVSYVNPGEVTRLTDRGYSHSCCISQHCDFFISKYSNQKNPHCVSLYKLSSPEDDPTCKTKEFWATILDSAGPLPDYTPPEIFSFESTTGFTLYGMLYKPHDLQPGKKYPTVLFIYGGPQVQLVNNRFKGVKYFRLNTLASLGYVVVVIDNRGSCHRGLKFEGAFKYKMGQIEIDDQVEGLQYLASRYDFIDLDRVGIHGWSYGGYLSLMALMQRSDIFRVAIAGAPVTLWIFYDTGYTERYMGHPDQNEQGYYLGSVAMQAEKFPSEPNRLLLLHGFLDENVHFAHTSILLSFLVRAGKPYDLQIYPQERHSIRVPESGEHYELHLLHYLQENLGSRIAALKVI

[9] = molecular target: Dipeptidyl peptidase 9 (Homo sapiens, UniProt Q86TI2); assay: Inhibition of DPP9
Chain of Dipeptidyl peptidase 9 (Q86TI2 whole entry): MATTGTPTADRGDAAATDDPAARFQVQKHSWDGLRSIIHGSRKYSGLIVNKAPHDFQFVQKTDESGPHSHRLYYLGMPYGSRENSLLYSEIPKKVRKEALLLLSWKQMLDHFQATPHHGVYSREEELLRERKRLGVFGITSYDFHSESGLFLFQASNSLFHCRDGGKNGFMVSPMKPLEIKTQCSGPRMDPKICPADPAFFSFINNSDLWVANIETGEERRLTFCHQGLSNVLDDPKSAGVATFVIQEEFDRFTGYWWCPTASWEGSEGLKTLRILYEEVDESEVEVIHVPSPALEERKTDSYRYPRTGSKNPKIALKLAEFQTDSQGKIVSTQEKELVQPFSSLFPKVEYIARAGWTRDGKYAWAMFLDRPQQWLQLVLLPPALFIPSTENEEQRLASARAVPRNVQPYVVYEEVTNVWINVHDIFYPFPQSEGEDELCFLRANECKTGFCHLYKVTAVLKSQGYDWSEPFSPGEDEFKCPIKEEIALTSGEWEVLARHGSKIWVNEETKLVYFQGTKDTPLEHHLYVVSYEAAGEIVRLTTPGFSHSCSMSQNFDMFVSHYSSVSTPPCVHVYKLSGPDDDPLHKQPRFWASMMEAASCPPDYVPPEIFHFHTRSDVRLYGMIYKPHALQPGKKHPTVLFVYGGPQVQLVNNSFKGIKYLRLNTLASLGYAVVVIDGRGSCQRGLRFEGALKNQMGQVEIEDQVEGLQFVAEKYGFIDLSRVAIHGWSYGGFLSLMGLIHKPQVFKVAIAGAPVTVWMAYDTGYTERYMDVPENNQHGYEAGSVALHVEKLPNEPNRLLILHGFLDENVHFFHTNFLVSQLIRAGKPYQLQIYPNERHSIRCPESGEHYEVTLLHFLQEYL

[10] = molecular target: T2, Xaa-Pro dipeptidase (Homo sapiens, UniProt P12955); assay: Inhibition of prolidase
T2 sequence (P12955 whole entry): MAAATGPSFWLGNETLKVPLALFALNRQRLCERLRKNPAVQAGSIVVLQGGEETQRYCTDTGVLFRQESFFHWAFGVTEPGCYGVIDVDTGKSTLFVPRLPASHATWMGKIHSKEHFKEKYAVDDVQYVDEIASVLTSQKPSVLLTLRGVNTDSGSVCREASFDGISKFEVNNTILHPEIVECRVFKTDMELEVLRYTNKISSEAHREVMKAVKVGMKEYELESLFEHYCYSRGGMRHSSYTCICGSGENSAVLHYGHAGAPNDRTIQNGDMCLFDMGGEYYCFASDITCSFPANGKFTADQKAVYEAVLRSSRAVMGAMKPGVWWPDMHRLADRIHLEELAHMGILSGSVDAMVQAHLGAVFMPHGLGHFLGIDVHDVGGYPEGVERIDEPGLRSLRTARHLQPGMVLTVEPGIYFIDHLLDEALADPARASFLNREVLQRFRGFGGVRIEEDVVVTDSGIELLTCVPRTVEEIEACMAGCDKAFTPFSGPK

[11] = Cmax in rat at 2 mg/kg, po; assay type: ADME, organism-based; set-up: dose 2 mg/kg, route oral; details: in vivo
[12] = system: Rattus norvegicus; assay: as §1; assay type: ADME, organism-based; details: in vivo
[13] = Plasma clearance in dog at 1 mg/kg, iv and 2 mg/kg, po; assay type: ADME, organism-based, Canis lupus familiaris
[14] = system: Plasma; assay: Drug level in mouse plasma at 1 mg/kg; assay type: ADME, organism-based; set-up: dose 1 mg/kg; details: in vivo
Outline: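 Lean mice, oral OGTT: single oral dose given 60 min before an oral dextrose challenge (5 g/kg). Plasma was sampled 20 min after dextrose for compound concentration, alongside plasma DPP-4 activity and active GLP-1. Values are mean ± SEM, n = 7 per group.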

[15] = Oral bioavailability in monkey at 2 mg/kg; assay type: ADME, organism-based, Macaca mulatta; details: rhesus monkey, in vivo
[16] = Half life in monkey at 1 mg/kg, iv and 2 mg/kg, po; assay type: ADME, organism-based, Macaca mulatta; details: rhesus monkey, in vivo
[17] = system: Mus musculus; assay: Reduction of dextrose induced blood glucose excursion in mouse at 0.1 mg/kg; assay type: functional; set-up: scale not given: the % may be the effect or the level left
Outline: (§2)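 Lean mice received a single oral dose of the compound 60 min before an oral dextrose challenge (5 g/kg) in an oral glucose tolerance test. The read-out was the reduction of the dextrose-induced blood glucose excursion. Data are mean ± SEM, n = 7 per group.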

[18] = Cmax in dog at 2 mg/kg, po; assay type: ADME, organism-based, Canis lupus familiaris; set-up: dose 2 mg/kg, route oral; details: in vivo
[19] = Cmax in monkey at 2 mg/kg, po; assay type: ADME, organism-based, Macaca mulatta; set-up: dose 2 mg/kg, route oral; details: rhesus monkey, in vivo
[20] = Half life in dog at 1 mg/kg, iv and 2 mg/kg, po; assay type: ADME, organism-based, Canis lupus familiaris; details: in vivo
[21] = Plasma clearance in monkey at 1 mg/kg, iv and 2 mg/kg, po; assay type: ADME, organism-based, Macaca mulatta; details: rhesus monkey
[22] = molecular target: Dipeptidyl peptidase 4 (Mus musculus, UniProt P28843); assay: Inhibition of mouse DPP4
Chain of Dipeptidyl peptidase 4 (Mus musculus, UniProt P28843) (P28843 whole entry): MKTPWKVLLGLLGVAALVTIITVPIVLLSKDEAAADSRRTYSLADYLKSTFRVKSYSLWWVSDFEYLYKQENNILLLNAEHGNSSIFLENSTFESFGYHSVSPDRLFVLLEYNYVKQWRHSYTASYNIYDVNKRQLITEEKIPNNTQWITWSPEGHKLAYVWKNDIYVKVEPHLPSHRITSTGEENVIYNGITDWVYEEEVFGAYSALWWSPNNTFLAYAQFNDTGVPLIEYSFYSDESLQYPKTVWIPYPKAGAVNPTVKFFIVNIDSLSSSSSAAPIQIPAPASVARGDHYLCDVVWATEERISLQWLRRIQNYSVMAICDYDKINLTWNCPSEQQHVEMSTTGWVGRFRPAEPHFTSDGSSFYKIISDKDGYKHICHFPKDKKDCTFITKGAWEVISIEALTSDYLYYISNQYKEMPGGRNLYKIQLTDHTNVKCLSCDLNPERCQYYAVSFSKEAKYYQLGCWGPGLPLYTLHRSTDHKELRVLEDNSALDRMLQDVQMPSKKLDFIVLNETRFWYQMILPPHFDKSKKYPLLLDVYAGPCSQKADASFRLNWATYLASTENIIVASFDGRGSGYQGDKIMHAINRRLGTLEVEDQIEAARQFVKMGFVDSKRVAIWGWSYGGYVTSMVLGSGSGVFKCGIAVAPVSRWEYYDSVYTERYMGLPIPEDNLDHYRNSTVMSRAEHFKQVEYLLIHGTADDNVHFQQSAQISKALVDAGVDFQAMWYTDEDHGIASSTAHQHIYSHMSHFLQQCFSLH

[23] = Oral bioavailability in dog at 2 mg/kg; assay type: ADME, organism-based, Canis lupus familiaris; details: in vivo
[24] = system: Mus musculus; assay: Reduction of dextrose induced blood glucose excursion in mouse at 1 mg/kg; assay type: functional; set-up: scale not given: the % may be the effect or the level left; outline: as §2
[25] = Oral bioavailability in mouse; assay type: ADME, organism-based; details: in vivo
[26] = Oral bioavailability in Zucker fa/fa rat; assay type: ADME, organism-based; details: in vivo

Compound `C[C@@H]1CN(C(=O)C[C@H](N)Cc2cc(F)c(F)cc2F)Cc2ccc(C(F)(F)F)n21.Cl` has an IC50 [1] of over 10 µM, a clearance [2] of 9.24 L/h/kg and an IC50 [3] of over 100 µM. For the same compound, the bioavailability [4] was 35%, the IC50 [5] was over 10 µM and the IC50 [6] was 0.014 µM. It also gave a half-life [7] of 1.9 h, an IC50 [8] of 33 µM and an IC50 [9] of 53 µM. It also gave an IC50 [10] of over 10 µM.
In the case of `C[C@@H]1c2nnc(C(F)(F)F)n2[C@H](C)CN1C(=O)C[C@H](N)Cc1cc(F)c(F)cc1F.Cl`, the IC50 [1] is reported as over 10 µM, the clearance [2] is reported as 5.1 L/h/kg and the IC50 [3] is reported as over 100 µM. It also gave a bioavailability [4] of 45%, an IC50 [5] of over 10 µM and an IC50 [6] of 0.012 µM. For the same compound, the half-life [7] was 2.1 h, the IC50 [8] was 70 µM and the IC50 [9] was 52 µM. For the same compound, the IC50 [10] was over 10 µM and the Cmax [11] was 0.092 µM.
With `Cl.N[C@@H](CC(=O)N1CCn2c(nnc2C(F)(F)F)C1)Cc1cc(F)c(F)cc1F` the clearance [2] was 3.6 L/h/kg, the F [12] was 76% and the IC50 [5] was over 10 µM. For the same compound, the half-life [7] was 1.7 h and the IC50 [10] was over 10 µM.
Work on `C[C@@H]1c2nnc(C(F)(F)F)n2CCN1C(=O)C[C@H](N)Cc1cc(F)c(F)cc1F.Cl` yielded an IC50 [1] of over 10 µM, a clearance [2] of 3.24 L/h/kg and an IC50 [3] of over 100 µM. It also gave a clearance [13] of 0.468 L/h/kg, a bioavailability [4] of 57% and an IC50 [5] of over 10 µM. The concentration [14] was 0.19 µM, the bioavailability [15] was 85% and the IC50 [6] was 0.0043 µM. It also gave a half-life [16] of 6 h, a half-life [7] of 2.4 h and an Activity [17] of 34%. For the same compound, the IC50 [8] was 17 µM, the Cmax [18] was 0.756 µM and the Cmax [19] was 0.41 µM. For the same compound, the half-life [20] was 8.8 h, the clearance [21] was 1.74 L/h/kg and the IC50 [22] was 0.011 µM. It also gave an IC50 [9] of over 100 µM, a bioavailability [23] of 91% and an IC50 [10] of over 10 µM. The Activity [24] was 55% and the Cmax [11] was 0.133 µM.
Compound `Cl.N[C@@H](CC(=O)N1CCn2c(nnc2C(F)(F)F)[C@H]1Cc1ccc(F)cc1)Cc1cc(F)c(F)cc1F` (mixture of isomers) has an IC50 [1] of over 10 µM, a clearance [2] of 1.74 L/h/kg and an IC50 [3] of 33 µM. It also gave a bioavailability [4] of 76%, a bioavailability [25] of 6% and an IC50 [5] of over 10 µM. It also gave an IC50 [6] of 0.00018 µM, a half-life [7] of 1.5 h and an IC50 [8] of 0.332 µM. For the same compound, the bioavailability [26] was 100%, the IC50 [9] was 20 µM and the IC50 [10] was over 10 µM. For the same compound, the Cmax [11] was 0.36 µM.
Compound `CN(C)C(=O)CC1c2nnc(C(F)(F)F)n2CCN1C(=O)C[C@H](N)Cc1cc(F)c(F)cc1F.Cl` (stereo in doubt; 41b) has an IC50 [1] of over 10 µM, a clearance [2] of 5.22 L/h/kg and an IC50 [3] of over 100 µM. For the same compound, the bioavailability [4] was 9%, the IC50 [5] was over 10 µM and the IC50 [6] was 0.0028 µM. The half-life [7] was 2.7 h, the IC50 [8] was 30 µM and the IC50 [9] was over 100 µM. For the same compound, the IC50 [10] was over 10 µM and the Cmax [11] was 0.004 µM.
`Cl.N[C@@H](CC(=O)N1CCn2c(nnc2C(F)(F)F)C1Cc1ccccc1F)Cc1cc(F)c(F)cc1F` (stereo in doubt; 45b) gave an IC50 [1] of over 10 µM, a clearance [2] of 4.44 L/h/kg and an IC50 [3] of 47 µM. For the same compound, the bioavailability [4] was 26%, the IC50 [5] was over 10 µM and the IC50 [6] was 0.00046 µM. For the same compound, the half-life [7] was 1.4 h, the IC50 [8] was 1.1 µM and the IC50 [9] was 39 µM. For the same compound, the IC50 [10] was over 10 µM and the Cmax [11] was 0.064 µM.
With `Cl.N[C@@H](CC(=O)N1CCn2c(nnc2C(F)(F)F)C1C(O)c1ccc(F)cc1)Cc1cc(F)c(F)cc1F` (stereo in doubt; 47b) the IC50 [1] was over 10 µM, the clearance [2] was 3.78 L/h/kg and the IC50 [3] was 36 µM. It also gave a bioavailability [4] of 8%, an IC50 [5] of over 10 µM and an IC50 [6] of 0.00032 µM. For the same compound, the half-life [7] was 2.6 h, the IC50 [8] was 0.326 µM and the IC50 [9] was 89 µM. The IC50 [10] was over 10 µM and the Cmax [11] was 0.02 µM.
Compound `N[C@@H](CC(=O)N1CCn2c(nnc2C(F)(F)F)C1Cc1cc(C(F)(F)F)cc(C(F)(F)F)c1)Cc1cc(F)c(F)cc1F` (stereo in doubt; 48a) has an IC50 [1] of over 10 µM, an IC50 [3] of over 100 µM and an IC50 [5] of over 10 µM. It also gave an IC50 [6] of 0.587 µM, an IC50 [8] of over 100 µM and an IC50 [9] of over 100 µM. For the same compound, the IC50 [10] was over 10 µM.
Work on `Cl.N[C@@H](CC(=O)N1CCn2c(nnc2C(F)(F)F)C1Cc1cc(C(F)(F)F)cc(C(F)(F)F)c1)Cc1cc(F)c(F)cc1F` (stereo in doubt; 48b) yielded an IC50 [1] of over 10 µM, a clearance [2] of 3 L/h/kg and an IC50 [3] of over 100 µM. It also gave a bioavailability [4] of 19%, an IC50 [5] of over 10 µM and an IC50 [6] of 0.0063 µM. It also gave a half-life [7] of 4.1 h, an IC50 [8] of over 100 µM and an IC50 [9] of over 100 µM. The IC50 [10] was over 10 µM and the Cmax [11] was 0.042 µM.
Compound `N[C@@H](CC(=O)N1CCn2c(nnc2C(F)(F)F)C1Cc1ccccn1)Cc1cc(F)c(F)cc1F` (stereo in doubt; 49a) has an IC50 [1] of over 10 µM, an IC50 [3] of over 100 µM and an IC50 [5] of over 10 µM. It also gave an IC50 [6] of 0.132 µM, an IC50 [8] of over 100 µM and an IC50 [9] of over 100 µM. For the same compound, the IC50 [10] was over 10 µM.
`Cl.N[C@@H](CC(=O)N1CCn2c(nnc2C(F)(F)F)C1Cc1ccccn1)Cc1cc(F)c(F)cc1F` (stereo in doubt; 49b) gave an IC50 [1] of over 10 µM, a clearance [2] of 5.64 L/h/kg and an IC50 [3] of over 100 µM. For the same compound, the bioavailability [4] was 9%, the IC50 [5] was over 10 µM and the IC50 [6] was 0.0004 µM. For the same compound, the half-life [7] was 1.9 h, the IC50 [8] was 5 µM and the IC50 [9] was over 100 µM. It also gave an IC50 [10] of over 10 µM and a Cmax [11] of 0.016 µM.
